ChEMBL document CHEMBL4000155, “Synthesis and Antileukemic Activities of Piperlongumine and HDAC Inhibitor Hybrids against Acute Myeloid Leukemia Cells” (J Med Chem, 2016)
The source made the active and inactive calls. The calls are words filed in the database; no cut-off is given here.

What was measured:
[1] = test system: U-937; assay: Induction of apoptosis in p53 null human U937 cells assessed as PARP-1 cleavage at 2 uM after 24 hrs in presence of SAHA by Western blot analysis; type: functional, cell-based
Outline: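 U937 cells exposed for 24 h. Lysates with protease/phosphatase inhibitors were separated by SDS-PAGE, transferred to PVDF and probed for PARP and cleaved caspase-3, with β-actin as loading control.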

[2] = test system: CMK; assay: Antiproliferative activity against Ara-C resistant human CMK cells after 72 hrs by MTT assay; type: functional, cell-based
[3] = test system: OCI-AML-3; assay: Antiproliferative activity against human OCI-AML3 cells after 72 hrs in presence of SAHA by MTT assay; type: functional, cell-based; conditions: OCI-AML-3, 72 h
Outline: (§1)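 AML cell lines grown in RPMI 1640 with 10% FBS (20% for MOLM-13), 2 mM L-glutamine and penicillin/streptomycin at 37 °C, 5% CO2. Ara-C-resistant HL-60 and CMK sublines came from stepwise cytarabine selection and were kept in 600 nM or 300 nM cytarabine respectively. Cells were treated 72 h. MTT 0.05 mg/mL, 3 h at 37 °C, DMSO solubilization, absorbance at 570 nm. IC50 given ± SEM.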

[4] = test system: U-937; assay: Induction of apoptosis in p53 null human U937 cells at 2 uM preincubated with NAC for 3 hrs followed by compound addition measured after 24 hrs by annexin V-FITC/PI staining based flow cytometry; type: functional, cell-based
Outline: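 U937 cells preincubated 3 h with 3 mM NAC or vehicle and washed with PBS to remove excess NAC. Then drug alone or with SAHA for 24 h. Apoptosis scored as % Annexin V+ by Annexin V-FITC/PI flow cytometry; vehicle DMSO < 0.1% v/v.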

[5] = test system: MV4-11; assay: Antiproliferative activity against human MV4-11 cells after 72 hrs by MTT assay; type: functional, cell-based; conditions: MV4-11, 72 h
[6] = test system: HL-60; assay: Antiproliferative activity against human HL60 cells after 72 hrs by MTT assay; type: functional, cell-based; conditions: HL-60, 72 h
[7] = Antiproliferative activity against human CMS cells after 72 hrs by MTT assay; type: functional, cell-based; outline: as §1
[8] = test system: U-937; assay: Induction of DNA damage in p53 null human U937 cells assessed as decrease in CHK1 expression level by measuring ratio of CHK1 to beta-actin level at 2 uM after 24 hrs by Western blot analysis relative to control; type: functional
Outline: (§2)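 U937 cells treated 24 h, alone or PL+SAHA. Whole-cell lysates (protease/phosphatase inhibitors) immunoblotted for γH2AX, CHK1, RAD51, Bim and XIAP. Band densitometry normalised to β-actin, then expressed as fold change relative to the untreated control.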

[9] = test system: U-937; assay: Induction of DNA damage in p53 null human U937 cells at 2 uM after 20 hrs by SYBR gold staining based alkaline comet assay; type: functional, cell-based
Outline: (§3)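 U937 cells treated 20 h with SAHA and PL alone or combined (16 h for hybrids). Alkaline single-cell gel electrophoresis, SYBR Gold staining, microscopy. Median % DNA in tail from 4 replicate gels ± s.e.m.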

[10] = test system: MCF-10A; assay: Cytotoxicity against human MCF10A cells assessed as decrease in cell viability at 0.5 to 5 uM after 24 hrs by MTT assay; type: cell-based
Outline: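 MCF-10A (DMEM/F12, 5% horse serum, hydrocortisone, cholera toxin, insulin, EGF) and U937 (RPMI 1640, 10% FBS) were exposed to 0.5–5 μM, alone or PL+SAHA 1:1, for 24 h. MTT 0.05 mg/mL, 3 h at 37 °C, DMSO solubilization, A570. Viability given as mean ± SD of four to six independent experiments. DMSO <0.1% vehicle control.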

[11] = test system: OCI-AML-3; assay: Antiproliferative activity against human OCI-AML3 cells after 72 hrs by MTT assay; type: functional, cell-based; conditions: OCI-AML-3, 72 h
[12] = Antiproliferative activity against human CMY cells after 72 hrs by MTT assay; type: functional, cell-based
[13] = test system: U-937; assay: Induction of apoptosis in p53 null human U937 cells at 2 uM after 24 hrs in presence of SAHA by annexin V-FITC/PI staining based flow cytometry; type: functional
Outline: (§4)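 Human U937 AML cells (p53 null) in RPMI 1640 with 10% FBS, 2 mM L-glutamine, penicillin/streptomycin, 37 °C, 5% CO2. Exposed 24 h to compound alone or with SAHA; vehicle DMSO < 0.1% v/v. Annexin V-FITC/PI staining and flow cytometry, reported as % Annexin V+ cells. Three independent experiments in triplicate; one representative shown. EC50 taken as concentration giving 50% Annexin V+ cells versus vehicle.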

[14] = test system: U-937; assay: Induction of apoptosis in p53 null human U937 cells assessed as decrease in XIAP expression level by measuring ratio of XIAP to beta-actin level at 2 uM after 24 hrs by Western blot analysis relative to control; type: functional; outline: as §2
[15] = test system: U-937; assay: Antiproliferative activity against p53 null human U937 cells after 72 hrs by MTT assay; type: functional, cell-based; conditions: U-937, 72 h
[16] = test system: HL-60; assay: Antiproliferative activity against Ara-C resistant human HL60 cells after 72 hrs by MTT assay; type: functional, cell-based; conditions: HL-60, 72 h
[17] = species: Homo sapiens; conditions: at 1 µM
[18] = test system: U-937; assay: Induction of DNA damage in p53 null human U937 cells at 2 uM after 20 hrs in presence of SAHA by SYBR gold staining based alkaline comet assay; type: functional, cell-based; outline: as §3
[19] = test system: CMK; assay: Antiproliferative activity against human CMK cells after 72 hrs by MTT assay; type: functional, cell-based
[20] = test system: MOLM-13; assay: Antiproliferative activity against human MOLM13 cells harboring wild type p53/FLT3-ITD mutant after 72 hrs by MTT assay; type: functional, cell-based; conditions: MOLM-13, 72 h
[21] = test system: U-937; assay: Induction of apoptosis in p53 null human U937 cells assessed as increase in Bim EL expression level by measuring ratio of Bim EL to beta-actin level at 2 uM after 24 hrs by Western blot analysis relative to control; type: functional; outline: as §2
[22] = test system: U-937; assay: Induction of DNA damage in p53 null human U937 cells assessed as increase in gammaH2AX expression level by measuring ratio of gammaH2AX to beta-actin level at 2 uM after 24 hrs by Western blot analysis relative to control; type: functional; outline: as §2
[23] = test system: U-937; assay: Induction of apoptosis in p53 null human U937 cells at 2 uM after 24 hrs by annexin V-FITC/PI staining based flow cytometry; type: functional; outline: as §4
[24] = test system: MOLM-13; assay: Induction of apoptosis in human MOLM13 cells harboring wild type p53/FLT3-ITD mutant at 1 uM after 24 hrs by annexin V-FITC/PI staining based flow cytometry; type: functional
Outline: (§5)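 Cells treated 24 h, single agents or SAHA+PL at 1:1 (each drug at the stated concentration). Annexin V-FITC/PI kit staining, then flow cytometry, reported as % Annexin V+ cells. Three independent experiments in triplicate, with data from one representative experiment. DMSO <0.1% vehicle control.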

[25] = test system: U-937; assay: Induction of apoptosis in p53 null human U937 cells at 0.5 uM after 24 hrs by annexin V-FITC/PI staining based flow cytometry; type: functional; outline: as §5
[26] = test system: MDA-MB-231; assay: Antiproliferative activity against human MDA-MB-231 cells after 24 hrs by MTT assay; type: functional, cell-based; conditions: MDA-MB-231, 24 h

With `COc1cc(/C=C/C(=O)N2CCC=CC2=O)cc(OC)c1OC` [PIPLARTINE] the Activity [1] was “Active”, the IC50 [2] was 1910 nM and the IC50 [3] was 1110 nM. For the same compound, the Activity [4] was “inactive”, the IC50 [5] was 1440 nM and the IC50 [6] was 1780 nM. For the same compound, the IC50 [7] was 3100 nM, the Ratio [8] was 1 and the Activity [9] was “inactive”. The Activity [10] was “Non-Toxic”, the IC50 [11] was 1870 nM and the IC50 [12] was 1620 nM. The Activity [13] was 62.5%, the Ratio [14] was 1 and the IC50 [15] was 2170 nM. For the same compound, the IC50 [16] was 2250 nM, the inhibition [17] was “inactive” and the Activity [18] was “Active”. It also gave an IC50 [19] of 2820 nM, an IC50 [20] of 1840 nM and a Ratio [21] of 1. For the same compound, the Ratio [22] was 1.
Work on `COc1cc(/C=C/C(=O)N2CCC=CC2=O)cc(OC)c1OCCCCCCC(=O)NO` yielded an IC50 [2] of 215 nM, an Activity [23] of 56.9% and an Activity [24] of 24.6%. For the same compound, the Activity [4] was “inactive”, the IC50 [5] was 230 nM and the IC50 [6] was 357 nM. The IC50 [7] was 385 nM, the Ratio [8] was 0.7 and the Activity [25] was “inactive”. The Activity [9] was “Active”, the Activity [10] was “Non-Toxic” and the IC50 [11] was 615 nM. The IC50 [12] was 185 nM, the IC50 [26] was 382 nM and the Ratio [14] was 0.6. For the same compound, the IC50 [15] was 498 nM, the IC50 [16] was 692 nM and the inhibition [17] was “Active”. The IC50 [19] was 256 nM, the IC50 [20] was 454 nM and the Ratio [21] was 1.8. It also gave a Ratio [22] of 4.5.
